Assay results as given in ChEMBL document CHEMBL1126860, “Efficient inhibition of human leukocyte elastase and cathepsin G by saccharin derivatives” (J Med Chem, 1993).
Activity calls are given as the source filed them. No cut-off for these calls is given here.

These molecules were tested against T1, Neutrophil elastase (Homo sapiens) (UniProt P08246) (assay: Apparent second-order inactivation rate constant was evaluated against human leukocyte Elastase).
T1 sequence (whole entry): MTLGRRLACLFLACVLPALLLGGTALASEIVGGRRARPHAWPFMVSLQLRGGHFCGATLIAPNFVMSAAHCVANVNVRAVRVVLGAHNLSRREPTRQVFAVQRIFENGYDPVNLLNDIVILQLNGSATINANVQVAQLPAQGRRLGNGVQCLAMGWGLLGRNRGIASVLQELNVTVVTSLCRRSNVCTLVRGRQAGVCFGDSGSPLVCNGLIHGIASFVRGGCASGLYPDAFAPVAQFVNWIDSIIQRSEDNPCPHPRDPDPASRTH
Type: functional
O=C(/C=C/c1ccccc1)OCN1C(=O)c2ccccc2S1(=O)=O gave a K obs / 1 1/Ms of 2240.
In the case of CC(=O)OCN1C(=O)c2ccccc2S1(=O)=O, the K obs / 1 1/Ms is reported as 140.
O=C(CS(=O)(=O)c1ccccc1)OCN1C(=O)c2ccccc2S1(=O)=O gave a K obs / 1 1/Ms of 780.
O=C(C[S+]([O-])c1ccccc1)OCN1C(=O)c2ccccc2S1(=O)=O (stereo unspecified) was tested, and the K obs / 1 1/Ms was 800.
With O=C(CCc1ccccc1)OCN1C(=O)c2ccccc2S1(=O)=O the K obs / 1 1/Ms was 2280.
O=C1c2ccccc2S(=O)(=O)N1Cn1ccnc1 gave a K obs / 1 1/Ms of 40.
O=C1c2ccccc2S(=O)(=O)N1CF gave a K obs / 1 1/Ms of 4750.
With O=C(CSc1ccccc1)OCN1C(=O)c2ccccc2S1(=O)=O the K obs / 1 1/Ms was 1790.
With O=C(/C=C/Sc1ccccc1)OCN1C(=O)c2ccccc2S1(=O)=O the K obs / 1 1/Ms was 8390.
O=C(/C=C\Sc1ccccc1)OCN1C(=O)c2ccccc2S1(=O)=O was tested, and the K obs / 1 1/Ms was 5700.

The molecules below were run against T1, Neutrophil elastase (Homo sapiens) (assay: Apparent second-order inactivation rate constant was evaluated against human leukocyte Elastase; Inactive).
Type: functional
How it was run: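 Incubation method: human leukocyte elastase (300 nM) with inhibitor in 0.1 M HEPES, pH 7.25, 1% DMSO. Aliquots withdrawn periodically and assayed for residual activity with methoxysuccinyl-Ala-Ala-Pro-Val p-nitroanilide. Pseudo-first-order k_obs taken from slopes of ln(Et/Eo) versus time, then expressed as k_obs/[I] (M⁻¹ s⁻¹). Kinetics analysed by the Kitz–Wilson method.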
For O=C1c2ccccc2S(=O)(=O)N1CO, the “K obs / 1 1/Ms” value was “inactive”.
